# From ChEMBL document CHEMBL4425122, “Discovery of 1-(1H-Pyrazolo[4,3-c]pyridin-6-yl)urea Inhibitors of Extracellular Signal-Regulated Kinase (ERK) for the Treatment of Cancers” (J Med Chem, 2016)
# Columns and labels:
# [1] = biological target: Mitogen-activated protein kinase 1 (Homo sapiens, UniProt P28482); assay: Inhibition of human ERK2 preincubated for 15 mins followed by addition of IMAP peptide substrate and ATP measured after 60 mins by IMAP-FP assay
# Summary of the method: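 Final: 0.5 nM hERK2, 900 nM unlabeled + 80 nM labeled peptide, 30 µM ATP; 60 min, quenched with IMAP beads in binding buffer with 24 mM NaCl, read by fluorescence polarization after 60 min.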
# [2] = Inhibition of ERK in human A375SM cells harboring BRAF V600E mutant assessed as inhibition of RSK phosphorylation measured after 4 hrs by mesoscale electrochemiluminescent sandwich assay; format: cell-based; settings: A375-SM
# Summary of the method: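 A375SM (BRAF V600E melanoma) cells, 10,000 per well, treated 4 h; lysed 20 min at 4 °C in Tris/NaCl/EGTA/EDTA/Triton/NaF buffer with protease and phosphatase inhibitors. Lysate captured with biotin anti-RSK1 on streptavidin MSD plate, detected with SULFO-TAG anti-pRSK (pThr359/Ser363) overnight at 4 °C; electrochemiluminescence read. IC50 from 11-point titration.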
# [3] = biological target: Cytochrome P450 3A4 (Homo sapiens, UniProt P08684); assay: Inhibition of CYP3A4 (unknown origin); format: ADME
# Sequence of Cytochrome P450 3A4 (P08684 whole entry): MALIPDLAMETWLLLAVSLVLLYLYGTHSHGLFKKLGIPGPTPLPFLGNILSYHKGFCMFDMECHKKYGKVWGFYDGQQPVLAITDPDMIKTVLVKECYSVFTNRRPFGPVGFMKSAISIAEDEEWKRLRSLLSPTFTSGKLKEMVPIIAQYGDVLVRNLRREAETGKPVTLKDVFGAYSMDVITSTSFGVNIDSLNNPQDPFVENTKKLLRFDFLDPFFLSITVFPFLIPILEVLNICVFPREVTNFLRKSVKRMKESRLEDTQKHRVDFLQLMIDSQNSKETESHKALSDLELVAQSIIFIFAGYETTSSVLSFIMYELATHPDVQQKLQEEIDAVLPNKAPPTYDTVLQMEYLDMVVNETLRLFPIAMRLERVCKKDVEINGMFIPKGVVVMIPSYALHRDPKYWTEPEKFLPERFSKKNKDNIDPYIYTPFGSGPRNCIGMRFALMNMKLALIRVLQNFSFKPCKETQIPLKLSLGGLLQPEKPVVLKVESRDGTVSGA
# [4] = biological target: Voltage-gated inwardly rectifying potassium channel KCNH2 (Homo sapiens, UniProt Q12809); assay: Inhibition of human ERG
# Sequence of Voltage-gated inwardly rectifying potassium channel KCNH2 (Q12809 whole entry): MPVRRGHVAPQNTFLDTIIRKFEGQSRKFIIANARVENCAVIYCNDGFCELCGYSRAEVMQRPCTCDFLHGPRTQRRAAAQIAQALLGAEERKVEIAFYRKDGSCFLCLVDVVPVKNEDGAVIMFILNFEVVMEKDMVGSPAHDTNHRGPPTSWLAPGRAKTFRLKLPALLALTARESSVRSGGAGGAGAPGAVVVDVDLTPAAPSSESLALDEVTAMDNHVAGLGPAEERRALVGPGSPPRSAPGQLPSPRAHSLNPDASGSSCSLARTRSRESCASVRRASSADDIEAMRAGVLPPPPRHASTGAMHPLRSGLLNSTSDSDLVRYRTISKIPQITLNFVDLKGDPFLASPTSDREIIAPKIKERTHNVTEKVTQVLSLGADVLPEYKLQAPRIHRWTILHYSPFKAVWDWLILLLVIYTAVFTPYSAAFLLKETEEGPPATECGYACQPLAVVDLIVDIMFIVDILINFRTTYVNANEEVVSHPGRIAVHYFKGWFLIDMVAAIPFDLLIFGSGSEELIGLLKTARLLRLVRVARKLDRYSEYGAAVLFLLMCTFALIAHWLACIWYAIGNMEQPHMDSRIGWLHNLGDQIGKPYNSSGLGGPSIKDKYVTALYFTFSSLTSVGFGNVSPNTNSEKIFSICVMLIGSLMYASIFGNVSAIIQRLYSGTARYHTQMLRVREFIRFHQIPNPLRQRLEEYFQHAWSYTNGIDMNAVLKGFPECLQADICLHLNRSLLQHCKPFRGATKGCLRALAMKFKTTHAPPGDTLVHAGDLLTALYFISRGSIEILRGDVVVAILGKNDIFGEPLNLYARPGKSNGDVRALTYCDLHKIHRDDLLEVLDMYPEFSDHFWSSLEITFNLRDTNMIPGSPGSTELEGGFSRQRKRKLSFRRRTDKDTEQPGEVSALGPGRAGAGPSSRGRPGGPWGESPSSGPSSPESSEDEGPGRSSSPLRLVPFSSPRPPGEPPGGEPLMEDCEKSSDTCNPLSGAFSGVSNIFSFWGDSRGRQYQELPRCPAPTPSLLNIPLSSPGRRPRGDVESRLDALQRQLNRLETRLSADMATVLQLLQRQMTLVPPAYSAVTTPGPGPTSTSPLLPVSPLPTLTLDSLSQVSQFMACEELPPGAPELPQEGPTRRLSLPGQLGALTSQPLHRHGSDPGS
# [5] = biological target: Mitogen-activated protein kinase 1 (Mus musculus, UniProt P63085); assay: Inhibition of mouse ERK2 preincubated for 15 mins followed by addition of IMAP peptide substrate and ATP measured after 60 mins by IMAP-FP assay
# Sequence of Mitogen-activated protein kinase 1 (Mus musculus, UniProt P63085) (P63085 whole entry): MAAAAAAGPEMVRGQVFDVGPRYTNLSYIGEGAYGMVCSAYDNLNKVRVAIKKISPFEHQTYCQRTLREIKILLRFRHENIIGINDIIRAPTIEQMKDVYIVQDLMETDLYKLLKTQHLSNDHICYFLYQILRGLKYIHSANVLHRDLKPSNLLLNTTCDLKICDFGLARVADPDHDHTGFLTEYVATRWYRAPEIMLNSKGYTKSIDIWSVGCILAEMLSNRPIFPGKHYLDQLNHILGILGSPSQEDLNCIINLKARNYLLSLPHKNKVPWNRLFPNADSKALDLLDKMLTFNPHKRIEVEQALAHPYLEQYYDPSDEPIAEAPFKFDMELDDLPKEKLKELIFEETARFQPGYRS
# [6] = Inhibition of ERK human A375 cells assessed as inhibition of RSK phosphorylation measured after 4 hrs by mesoscale electrochemiluminescent sandwich assay; settings: A-375, 4 h
# [7] = species on record: Homo sapiens; assay: Selectivity ratio, ratio of IC50 for human ERK2 to IC50 for MEK1 (unknown origin)
# [8] = species on record: Homo sapiens; assay: Selectivity ratio, ratio of IC50 for human ERK2 to IC50 for RAF1 (unknown origin)
# [9] = species on record: Homo sapiens; assay: Selectivity ratio, ratio of IC50 for human ERK2 to IC50 for COT (unknown origin)
# [10] = species on record: Homo sapiens; assay: Selectivity ratio, ratio of IC50 for human ERK2 to IC50 for BRAF (unknown origin)
# Sequence of Mitogen-activated protein kinase 1 (Homo sapiens, UniProt P28482) (P28482 whole entry): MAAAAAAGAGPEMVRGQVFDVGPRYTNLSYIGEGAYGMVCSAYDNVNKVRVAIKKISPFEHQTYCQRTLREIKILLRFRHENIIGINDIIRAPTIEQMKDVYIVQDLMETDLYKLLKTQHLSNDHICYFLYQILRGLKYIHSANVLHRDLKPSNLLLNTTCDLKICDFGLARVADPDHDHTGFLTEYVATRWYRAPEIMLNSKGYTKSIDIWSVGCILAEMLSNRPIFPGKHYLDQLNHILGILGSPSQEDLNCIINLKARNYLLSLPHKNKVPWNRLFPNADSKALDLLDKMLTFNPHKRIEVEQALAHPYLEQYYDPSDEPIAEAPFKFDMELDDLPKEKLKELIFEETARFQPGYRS
IC50 [1] [µM],IC50 [2] [µM],IC50 [5] [µM],Structure (SMILES),other results
> 3,,,Cc1cc(-c2n[nH]c3cc(Nc4ncc(-c5ccccc5)s4)ncc23)ccn1,
0.005,0.75,,Cc1cc(-c2n[nH]c3cc(NC(=O)NC4CCc5ccccc54)ncc23)ccn1 (stereo not given),
0.0003,0.13,,Cc1cc(-c2n[nH]c3cc(NC(=O)N[C@H](C)c4ccccc4)ncc23)cc(C)n1,IC50 [3]: 0.78 µM; IC50 [4]: > 20 µM
,,> 3,Cc1cc(-c2n[nH]c3cc(NC(=O)OCc4ccccc4)ncc23)ccn1,
0.0003,0.11,,C[C@@H](NC(=O)Nc1cc2[nH]nc(-c3cnn(C)c3)c2cn1)c1ccccc1,IC50 [3]: 0.38 µM; IC50 [4]: > 20 µM
,,0.42,Cc1cc(-c2n[nH]c3cc(NC(=O)CCc4ccccc4)ncc23)ccn1,
,,,Cc1cc(-c2n[nH]c3cc(NC(=O)NCCc4ccccc4)ncc23)ccn1,IC50 [6]: 0.11 µM
,,> 3,Cc1cc(-c2n[nH]c3cc(NC(=O)OCc4ccccc4)ccc23)ccn1,
0.0008,0.36,,C[C@@H](NC(=O)Nc1cc2[nH]nc(-c3ccc(F)cc3)c2cn1)c1ccccc1,
0.0009,0.22,0.0002,Cc1cc(-c2n[nH]c3cc(NC(=O)NCc4ccccc4)ncc23)ccn1,Ratio IC50 [7]: < 100; Ratio IC50 [8]: < 100; Ratio IC50 [9]: < 100; Ratio IC50 [10]: < 100
,0.55,,C[C@@H](NC(=O)Nc1cc2[nH]nc(C3CC3)c2cn1)c1ccccc1,
